Assay outcomes deposited in PubChem BioAssay by several laboratories.
rCAG binder: binders of r(CAG) RNA repeats, primary screen, biochemical, fluorescence; r(CAG) RNA repeat, TO-PRO-1 dye displacement fluorescence; inhibition, % at 3 µM; 1.3% of 370,000 active;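 active = inhibition above the plate cutoff, the mean of all test compounds on that plate plus 3 SD, cut at about 35% in these data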;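 also: higher means more dye released from RNA so lower well fluorescence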
Granule exo inh: LAMP-1 surface exposure blockers, TALL-104 cells – cell-based, flow cytometry, MLPCN library, primary screen | inhibition, % at 10 µM | AID 651702, 2012 | TALL-104 LAMP-1 surface exposure; cells stimulated with thapsigargin and PMA | 0.66% of 360,000 active;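 active = inhibition above about 55%, limit read from the data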
MPTP inh: mitochondrial permeability transition pore inhibitors, primary screen, biochemical, isolated mouse mitochondria, absorbance | Ca2+ swelling absorbance, 30 min | inhibition, % at 10 µM | 1.4% of 360,000 active | AID 602449, 2012;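 active = inhibition of 50% or more, scaled per plate between neutral and stimulator controls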
T cell HTS: modulators of CD8 T cell-vesicle binding, primary screen, mouse 2C CD8+ T cells, flow cytometry | response (vesicle binding), % at 7 µM | 2C CD8+ T cell-vesicle binding; hits give low values | AID 2052, 2009 | 0.068% of 330,000 active;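 active = response, share of CD8 T cells binding vesicles, and their 90th percentile fluorescence all below set limits, cut at about 80% in these data, passing the limit was not always enough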;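 also: values below 100% mean blocked vesicle binding to the CD8+ T cells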
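Read-out – percent CD8+ FL2 mean versus row control · System – murine 2C transgenic CD8+ T lymphocytes · Times – 1.5 h cell–vesicle binding at 37 °C, then 20 min icy labelling · Control set – naked vesicles low, QL9 vesicles with vehicle high · Detection – cytometric PE anti-B7-1 and Alexa647 anti-CD8 signals after 1% paraformaldehyde fixation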
B2AR ag: beta2AR agonists driving receptor internalization, primary screen, cell-based, FAP fluorogen, flow cytometry | Beta-2 adrenergic receptor (Homo sapiens), P07550 | Am2.2-beta2AR cells | response, % (test concentration not listed) | 0.43% of 340,000 active | AID 504454, 2011;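 active = response above a set limit, near 3 SD of response in nonfluorescent compounds, cut at about 42% in these data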
Target sequence (P07550 whole entry, looked up): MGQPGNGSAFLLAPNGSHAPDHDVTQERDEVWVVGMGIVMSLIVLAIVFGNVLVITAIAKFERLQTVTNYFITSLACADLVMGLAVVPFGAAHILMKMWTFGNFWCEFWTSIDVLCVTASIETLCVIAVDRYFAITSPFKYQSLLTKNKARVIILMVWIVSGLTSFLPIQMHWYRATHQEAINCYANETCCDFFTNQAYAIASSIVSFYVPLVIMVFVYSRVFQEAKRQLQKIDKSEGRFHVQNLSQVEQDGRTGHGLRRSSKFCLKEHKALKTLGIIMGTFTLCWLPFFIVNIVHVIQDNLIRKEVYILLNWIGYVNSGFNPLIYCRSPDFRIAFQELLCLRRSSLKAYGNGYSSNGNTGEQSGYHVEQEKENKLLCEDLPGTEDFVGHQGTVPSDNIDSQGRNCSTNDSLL
V-ATPase pH: regulators of yeast V-ATPase proton pumping, primary screen, pHLuorin cytosolic pH fluorescence | S. cerevisiae | response, % at 10 µM | 0.37% of 350,000 active | AID 504577, 2011; in the data active = response mostly above about 7.3%, no sharp cut-off; inactive = mostly below about 5.4%; also: actives read high
rCAG bind conf: small molecules binding CAG repeat RNA – biochemical, fluorescence, confirmation | inhibition, % at 3 µM | shares compounds with rCAG binder | r(CAG) RNA repeat, TO-PRO-1 dye displacement fluorescence | 70% of 4,300 active;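 active = inhibition above a per-plate cutoff, the mean inhibition of sample wells plus 3 SD, cut at about 35% in these data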;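 also: loss of TO-PRO-1 fluorescence as compound displaces dye from 1x1 AA loop RNA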
DNA CAG counter: displacement of TO-PRO-1 from CAG DNA duplex, counter-screen for rCAG RNA repeat binder project, biochemical, fluorescence, TO-PRO-1 dye, d(CAG) DNA oligo; 94% of 4,300 active; d(CAG) DNA oligo TO-PRO-1 dye displacement; shares compounds with rCAG binder; inhibition, % at 3 µM;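 active = inhibition above its plate's cutoff, the mean test-well inhibition plus 3 SD, cut at about 4.8% in these data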;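 also: hits displace the dye from DNA and so lower well fluorescence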
dCAG dye DR: inhibitors of DNA CAG/GTC TO-PRO-1 complex, dose response, counter-screen for rCAG RNA repeat binder project, biochemical, fluorescence, TO-PRO-1 dye | 20% of 250 active | DNA CAG/GTC duplex TO-PRO-1 dye displacement fluorescence | IC50, µM | shares compounds with rCAG binder; in the data active = IC50 below about 10 µM
Hits are given with their value; . = inactive; / = not tested or not shown. In the library only some 3.8% were active in any assay of this set; here they are far more common.

SMILES	rCAG binder	Granule exo inh	MPTP inh	T cell HTS	B2AR ag	V-ATPase pH	rCAG bind conf	DNA CAG counter	others
CCOC(=O)c1sc(N/N=C/c2cc(Br)c(O)c(OC)c2)nc1C	47.5	.	.	.	.	.	37.8	16.6
COC(=O)c1cc2c(c3c4cc(OC)ccc4n(C(=O)c4ccccc4)c13)C(=O)N(Cc1ccco1)C2	.	/	/	/	/	/	/	/
CC1(C)CC(=O)C=C(c2ccc(COC(=O)c3ccc(Br)cc3)cc2)C1=O	.	/	/	/	/	/	/	/
CCc1cccc(OCC(=O)Nc2ccc(C)c(S(=O)(=O)N3CCCCCC3)c2)c1	.	.	.	.	.	.	/	/
O=C(NCCCc1ccccc1)c1ccc(F)cc1	/	.	.	.	.	.	/	/
COc1ccc(CCNC(=O)c2ccccc2NS(=O)(=O)c2cc(C(=O)O)ccc2OC)cc1	.	.	.	.	.	.	/	/
O=C(NCCCN1CCCC1=O)C1CCN(S(=O)(=O)c2cccc(C(F)(F)F)c2)CC1	.	.	.	.	.	.	/	/
COc1cc(Cl)ccc1OCc1cc(C(=O)NCC(C)c2ccccc2)no1 (stereo not drawn)	.	.	.	.	.	.	/	/
O=C(NC(=S)Nc1ccc(Cl)c(C(=O)O)c1)c1ccc(OCc2ccccc2)cc1	68	.	.	.	.	.	62	25
O=C(CSc1nc2ccccc2nc1N1CCOCC1)N1CCN(c2cccc(C(F)(F)F)c2)CC1	.	/	/	/	/	/	/	/
CC(=O)CC[C@H]1CC[C@]2(CCCN(S(=O)(=O)C3CCCCC3)C2)O1	.	/	/	/	/	/	/	/
COC(=O)c1sc(-c2ccc(C(C)(C)C)cc2)cc1NC(=O)CSCC(=O)O	62.3	.	.	.	.	.	68.1	25.4
CC(C)c1ccc(NC(=O)Nc2nc(C(N)C3CCCCC3)cs2)cc1 (stereo not drawn)	34.6	.	.	/	/	/	.	5.5
CC(=O)Nc1cccc(/C(C)=N/Nc2ccc(S(=O)(=O)Nc3ccccc3C(=O)O)cc2[N+](=O)[O-])c1	85	.	.	/	.	.	94	80
COc1ccc(C(=O)CCN2CCC(C)CC2)cc1	.	.	.	.	.	.	/	/
COc1cc(/C=C2\SC(=S)N(NC(=O)c3ccccc3OC)C2=O)ccc1O	58.0	.	.	.	.	.	50.6	19.1
CCC(C(=O)Nc1ccccc1N1CCCC1)c1ccccc1F (stereo not drawn)	.	/	/	/	/	/	/	/
CCOC(=O)C1=C(C)N=c2s/c(=C/c3ccc(OCC(=O)O)cc3)c(=O)n2C1c1ccc(F)cc1 (stereo not drawn)	69	.	.	.	.	.	77	36
CC(=O)NNC(=S)NC(=O)c1ccc(C)cc1	.	.	.	.	.	.	/	/
Cc1nc(N2CCCCC2C)c2nnn(Cc3ccccc3)c2n1 (stereo not drawn)	.	/	/	/	/	/	/	/
COc1cc(/C=C2\C(=N)N3N=C(S(C)(=O)=O)SC3=NC2=O)ccc1OC(=O)c1cccs1	52	.	.	.	.	.	86	63
COC(=O)C1=C(C)N(C)C(=NCc2ccc(OC)cc2)NC1c1cccc(C(F)(F)F)c1 (stereo not drawn)	.	/	/	/	/	/	/	/
CCOC(=O)C1=C(C)N=c2s/c(=C/c3ccc(OCC(=O)O)c(OC)c3)c(=O)n2C1c1ccc(Cl)cc1 (stereo not drawn)	44	.	.	.	.	.	54	16
Cc1ccc(S(=O)(=O)Nc2ccc(Br)cc2C(NCC(=O)O)c2ccccc2)cc1 (stereo not drawn)	72.7	.	.	.	.	.	74.5	26.0	dCAG dye DR=.
C=CS(=O)(=O)N(Cc1nnn(Cc2ccccc2)c1Br)[C@@H](CC(C)C)C(=O)OC	.	/	/	/	/	/	/	/
SMILES	rCAG binder	Granule exo inh	MPTP inh	T cell HTS	B2AR ag	V-ATPase pH	rCAG bind conf	DNA CAG counter	others
Cc1ccc2nc(NC(=O)C3CCN(S(=O)(=O)c4cccc5nsnc45)CC3)sc2c1	.	.	.	.	.	.	/	/
C=CCn1c(SCc2c(C)noc2C)nc2sc3c(c2c1=O)CCCCC3	40	.	.	.	.	.	.	4.7
N#Cc1c(-c2ccccc2)nc(SCc2ccc(Cl)cc2)[nH]c1=O	83.1	.	.	/	.	.	75.8	39.1
COc1ccc2nc3cccc(OC)c3nc2c1	.	.	.	.	.	.	/	/
CCCN1C(=O)c2ccc(C(=O)Nc3ccccc3C(=O)O)cc2C1=O	53.5	.	.	.	.	.	36.0	7.0
CC(=O)NNc1cc(C)nc(N)n1	66	.	.	.	.	.	.	.
O=C1C(=Cc2ccco2)CCC1=Cc1ccco1	65.8	.	.	/	.	.	78.2	44.4
COc1cc(F)cc(-c2ccc3c(c2)c(-c2cccs2)c(-c2cc(OC)cc(OC)c2)n3C)c1	.	.	.	.	.	.	/	/
[N-]=C=C1C(=S)NC(=O)[C@H]([n+]2ccccc2)[C@H]1c1ccc(Cl)cc1	43.6	.	.	.	.	.	64.0	27.7
CCCCCCCCN1C(=O)[C@@H](CC(=O)NCc2ccc(OC)c(OC)c2)C[C@@]2(C(=O)OC)C1=C[C@H](COCc1ccccc1)O[C@@H]2C	.	/	/	/	/	/	/	/
Cc1ccccc1CN1CCCCC(NC(=O)Nc2ccccc2)C1=O (stereo not drawn)	.	/	/	/	/	/	/	/
CCCc1cc(C(=O)Nc2cccc(-c3nn[nH]n3)c2)sc1C	40	.	.	/	/	.	35	8.5
CCC(=O)N1CCN(c2nc3ccccc3s2)CC1	.	.	.	.	.	.	/	/
COc1cccc(N=Nc2c(=O)[nH]n3c(=O)c4c([nH]c23)CCC4)c1	39	.	.	.	.	.	.	7.6
O=C(O)c1cccc(NC(=O)c2ccc(COc3ccc(Cl)cc3)cc2)c1	47	.	.	.	.	.	54	16
